Laboratory results published in ChEMBL document CHEMBL4257537, “Design, synthesis, and biological evaluation of m-amidophenol derivatives as a new class of antitubercular agents” (Medchemcomm, 2018).
≈ marks a conversion by molar mass, not a printed value.

Columns and labels:
[1] = system: Mycobacterium tuberculosis; experiment: Antitubercular activity against Mycobacterium tuberculosis H37Ra after 5 days by luminescence assay; assay type: functional; conditions: 120 h
Outline: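 Compounds were 10-point two-fold dilutions in 7H9-Tw-OADC, top 100 µg/mL, final DMSO 2%. Controls were INH 1 µg/mL (zero growth) and DMSO (maximum growth). RLU was read daily in triplicate over days 0–5. Percent growth was fitted to a Gompertz model, and MIC was taken where the inflection point meets the lower asymptote.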

[2] = system: Mycobacterium tuberculosis; experiment: Antimycobacterial activity against Mycobacterium tuberculosis H37Rv after 7 days by microplate alamar blue assay; assay type: functional; conditions: 168 h
Outline: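 Each well held a 1/100 culture dilution plus 10-point two-fold DMSO dilutions (top 100 µg/mL, final DMSO 2%). INH and RIF were the positive controls. After 7 days at 37 °C, Tween 80 and alamarBlue were added for 16–24 h. MIC was the lowest concentration preventing the blue-to-pink change.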

Staphylococcus aureus = experiment: Toxicity in Staphylococcus aureus after 18 to 24 hrs by two-fold serial dilution method; assay type: organism-based
Escherichia coli = experiment: Toxicity in Escherichia coli after 18 to 24 hrs by two-fold serial dilution method; assay type: organism-based
Enterococcus faecalis = experiment: Toxicity in Enterococcus faecalis after 18 to 24 hrs by two-fold serial dilution method; assay type: organism-based
HepG2 = experiment: Cytotoxicity against human HepG2 cells after 72 hrs by MTT assay; assay type: cell-based; conditions: HepG2, 72 h
RAW264.7 = experiment: Cytotoxicity against mouse RAW264.7 cells after 72 hrs by MTT assay; assay type: cell-based; conditions: RAW264.7, 72 h
[3] = Selectivity index, ratio of IC50 for human HepG2 cells to MIC for Mycobacterium tuberculosis H37Ra; assay type: toxicity; conditions: read-out: Selectivity Index
[4] = Selectivity index, ratio of IC50 for mouse RAW264.7 cells to MIC for Mycobacterium tuberculosis H37Ra; assay type: toxicity; conditions: read-out: Selectivity Index

Compound | MIC [1] [µg/mL] | also measured
O=C(Nc1cccc(O)c1)c1ccccc1 | > 50 | 
CC(C)CCc1cc(O)cc(NC(=O)C2CCCCC2)c1 | > 50 | 
O=C(Nc1cc(O)cc(Cc2ccccc2)c1)C(F)(F)F | > 50 | 
O=C(Nc1cc(O)cc(Cc2ccccc2)c1)c1ccco1 | 10 (≈ 34.1 µM) | 
CC(C)(C)C(=O)Nc1cc(O)cc(Cc2ccccc2)c1 | 2.5 (≈ 8.82 µM) | 
O=C(O)c1cc(Cc2ccccc2)cc(NC(=O)c2ccccc2)c1 | > 50 | 
O=C(Nc1cc(O)cc(Cc2ccccc2)c1)c1ccc(C2CCCCC2)cc1 | > 50 | 
O=C(Nc1cc(O)cc(Cc2ccccc2)c1)c1ccc(OC(F)(F)F)cc1 | 10 (≈ 25.8 µM) | 
O=C(Nc1cc(O)cc(Cc2ccccc2)c1)c1cccnc1Cl | 5 (≈ 14.8 µM) | 
Cc1ccc(C(=O)Nc2cc(O)cc(Cc3ccccc3)c2)cc1 | 1.25 (≈ 3.94 µM) | 
O=C(Nc1cc(O)cc(Cc2ccccc2)c1)c1ccc(Cl)cc1Cl | 5 (≈ 13.4 µM) | 
O=C(Nc1cc(O)cc(Cc2ccccc2)c1)c1ccccc1Cl | 2.5 (≈ 7.4 µM) | 
O=C(Nc1cc(O)cc(Cc2ccccc2)c1)c1cccs1 | 2.5 (≈ 8.08 µM) | 
CCC1CCC(C(=O)Nc2cc(O)cc(Cc3ccccc3)c2)CC1 (stereo unspecified) | 2.5 (≈ 7.41 µM) | 
O=C(Nc1cc(O)cc(Cc2ccccc2)c1)C1CCCCC1 | 0.625 (≈ 2.02 µM) | MIC [2]: 0.39 µg/mL (≈ 1.26 µM); MIC (Staphylococcus aureus): > 50 µg/mL; MIC (Escherichia coli): > 50 µg/mL; MIC (Enterococcus faecalis): > 50 µg/mL; IC50 (HepG2): > 161 µM; IC50 (RAW264.7): > 323 µM; selectivity ratio [3]: > 80; selectivity ratio [4]: > 160
Nc1cc(Cc2ccccc2)cc(NC(=O)c2ccccc2)c1 | 10 (≈ 33.1 µM) | 
CC(=O)Nc1cc(O)cc(Cc2ccccc2)c1 | > 100 | 
Cc1nnsc1C(=O)Nc1cc(O)cc(Cc2ccccc2)c1 | 10 (≈ 30.7 µM) | 
O=C(Nc1cc(O)cc(Cc2ccccc2)c1)C1CCCC1 | 2.5 (≈ 8.46 µM) | 
COc1cc(Cc2ccccc2)cc(NC(=O)c2ccccc2)c1 | > 50 | 
CC(C)(C)c1ccc(C(=O)Nc2cc(O)cc(Cc3ccccc3)c2)cc1 | 2.5 (≈ 6.95 µM) | 
O=C(Nc1cc(O)cc(Cc2ccccc2)c1)C1CCOCC1 | 6.25 (≈ 20.1 µM) | 

Compound | MIC [1] [µg/mL] | also measured
O=C(Nc1cc(O)cc(Cc2ccccc2)c1)c1cc(C(F)(F)F)cc(C(F)(F)F)c1 | > 25 | 
O=C(Nc1cc(O)cc(Cc2ccccc2)c1)C1CC1 | 5 (≈ 18.7 µM) | 
CCCCCc1cc(O)cc(NC(=O)C2CCCCC2)c1 | > 50 | 
O=C(Nc1cc(O)cc(Cc2ccccc2)c1)N1CCOCC1 | 12.5 (≈ 40 µM) | 
Cc1ccc(C)c(Cc2cc(O)cc(NC(=O)C3CCCCC3)c2)c1 | > 50 | 
Oc1cccc(Cc2ccccc2)c1 | > 50 | 
O=C(Nc1cc(O)cc(Cc2ccccc2)c1)c1ccc(C(F)(F)F)cc1 | 5 (≈ 13.5 µM) | 
CC(C)(C)C1CCC(C(=O)Nc2cc(O)cc(Cc3ccccc3)c2)CC1 (stereo unspecified) | > 50 | 
O=C(Nc1cc(O)cc(Cc2ccccc2)c1)C12CC3CC(CC(C3)C1)C2 | > 50 | 
O=C(Nc1cc(O)cc(Cc2ccccc2)c1)c1ccccc1 | 5 (≈ 16.5 µM) | MIC [2]: 0.39 µg/mL (≈ 1.29 µM); MIC (Staphylococcus aureus): > 50 µg/mL; MIC (Escherichia coli): > 50 µg/mL; MIC (Enterococcus faecalis): > 50 µg/mL; IC50 (HepG2): > 330 µM; IC50 (RAW264.7): > 330 µM; selectivity ratio [3]: > 20; selectivity ratio [4]: > 20
O=C(Nc1cc(O)cc(C(O)c2ccccc2)c1)c1ccccc1 (stereo unspecified) | > 50 | 
O=C(Nc1cc(O)cc(Cc2ccccc2)c1)c1ccc(F)c(Cl)c1 | 5 (≈ 14.1 µM) | 
CCCc1cc(O)cc(NC(=O)C2CCCCC2)c1 | > 50 | 
O=C(Nc1cc(O)cc(Cc2ccccc2)c1)c1ccc([N+](=O)[O-])cc1 | > 50 | 
O=C(Nc1cc(O)cc(Cc2ccccc2)c1)c1cccc(Cl)c1 | 2.5 (≈ 7.4 µM) | 
O=C(Nc1cc(O)cc(Cc2ccccc2)c1)c1ccc(Cl)cc1 | 2.5 (≈ 7.4 µM) | 
CC(C)C(=O)Nc1cc(O)cc(Cc2ccccc2)c1 | 5 (≈ 18.6 µM) | 
CC1(C)S[C@@H]2[C@H](NC(=O)[C@H](N)c3ccc(O)cc3)C(=O)N2[C@H]1C(=O)O [AMOXICILLIN] |  | MIC (Staphylococcus aureus): 0.78 µg/mL (≈ 2.13 µM)
NNC(=O)c1ccncc1 [ISONIAZID] | 0.1 (≈ 0.729 µM) | MIC [2]: 0.41 µg/mL (≈ 2.99 µM)
CC1COc2c(N3CCN(C)CC3)c(F)cc3c(=O)c(C(=O)O)cn1c23 (stereo unspecified) [OFLOXACIN] |  | MIC (Staphylococcus aureus): 0.31 µg/mL (≈ 0.858 µM); MIC (Escherichia coli): 1.25 µg/mL (≈ 3.46 µM)
CO[C@H]1/C=C/O[C@@]2(C)Oc3c(C)c(O)c4c(O)c(c(/C=N/N5CCN(C)CC5)c(O)c4c3C2=O)NC(=O)/C(C)=C\C=C\[C@H](C)[C@H](O)[C@@H](C)[C@@H](O)[C@@H](C)[C@H](OC(C)=O)[C@@H]1C [RIFAMPIN] |  | MIC [2]: 0.003 µg/mL (≈ 0.00365 µM)
